According to the EternaBench riboswitch data:

System: MS2 coat protein
Assay: apparent Kd, MS2 coat protein; higher = weaker binding; RNA-MaP array; FMN 200 µM where present
How it was run: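 Stalled E. coli RNA polymerase transcribed the designs on Illumina sequencing-chip clusters. SNAP-549-labelled MS2 coat protein was titrated from 0.7 or 1.5 nM, doubling to 3 µM, without and then with constant ligand, in 100 mM Tris-HCl pH 7.5, 80 mM KCl, 4 mM MgCl2, BSA, DTT, yeast tRNA and Tween-20. Per-cluster binding curves were fitted to green signal normalised to red-channel RNA signal and control-cluster median Fmax. The apparent Kd is the median of the filtered fits.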

[1] = designed as: ON switch for flavin mononucleotide, no ligand
[2] = ligand present: flavin mononucleotide, designed as: ON switch for flavin mononucleotide
[3] = designed as: OFF switch for flavin mononucleotide, no ligand
[4] = ligand present: flavin mononucleotide, designed as: OFF switch for flavin mononucleotide

Sequence	apparent Kd [1]	apparent Kd [2]	apparent Kd [3]	apparent Kd [4]
AAAACAGCGCGUCCCGCGCCAACUACAGAAGGCCAACAUGAGGAUCACCCAUGUACAAACUAGAUGGAGGAUAUGUAGGUUCUA	6.35 nM	4.5 nM	–	–
AAUAAUCAGUAAGGAUAUACUAGCGAUUAGCUUGUAGAAGGUACAGUCUUAUGUAUAACAAAUUAACAUGAGGAUCACCCAUGU	9.19 nM	7.65 nM	–	–
CGGAGGUCAGGAUAUGCAUGGCGGGACUUGCGUCGUGGCGUGCAGAAGGGACAUGAGGAUCACCCAUGUGGAGG	–	–	155 nM	267 nM
UUACAUACAAAGUUACAUGAGGAUCACCCAUGUUUAUUGGGAAGAAGGGUAACAUUAUUAAAUAUAUAGGAUAUUUCACAAUUG	558 nM	359 nM	–	–
AAACAGGAAGGAUAUACAUUAUCGGAUCUUCUGGCAAUGCCACAUGAGGAUCACCCAUGUAGAAGGUCCAAAUU	–	–	13.6 nM	22.9 nM
CAGUACUGAGGAUAUACAUGAGGAUCACCCAUGUGCUCGAAGUAGGAUACUACUAUUAGUAGAAGGCAGUACUG	–	–	16.1 nM	76.8 nM
GUAUGAGCGAUAGGAUAUACUGAGAUUGAAUGGGUAGAAGGAUUUCUUGUGGGAAAGACAUGAGGAUCACCCAUGUCGCGGACC	299 nM	176 nM	–	–
GGUGCUAUGUAGAAGGCAGAUCUGAUUCAGAUCUGAGGAUAUACAUGAGGAUCACCCAUGUUAAGCACCAGCACGAGAGUGCAA	–	–	6.49 nM	11.2 nM
AAUUUACAUGAGGAUCACCCAUGUGAGGAUAUGAUACUAUGUACUUCGGUACAUAGUAUCAGAAGGCAUGUGGG	–	–	27.2 nM	21.4 nM
ACGGCAGUCGAAGGAUAUGGUUACAUGAGGAUCACCCAUGUCUAGGGUCUAAUUAGGUAUAAUUACCAGAAGGUCGAAGGCCUA	–	–	90.5 nM	123 nM
CCGCCAAUCGAGAAGGGCCCAUGUGCUACGUCGGCAGGAUAUCGACAUGAGGAUCACCCAUGUUGGCGAUCCUUUUUGGCGAAC	–	–	149 nM	108 nM
AUACUCGUUGUGAGGAUAUCGUUUUCUUUACGGAUCGAGAAGGCACAUGAGGAUCACCCAUGUUUGACGUGAAU	–	–	33.7 nM	162 nM
AAUAACAGAGGAUAUACUAUUUUAUGUGUUUGUUGUUUUGAACAUGAGGAUCACCCAUGUAGAAGGCUGAAUAA	–	–	22.6 nM	25.6 nM
UUAUGAUUAAGAGGAUAUAUACAACAUGAGGAUCACCCAUGUACCCAUGUAGUAGAAGGCUUAUUUUUAUAUAAUAAUAUAAUU	143 nM	47.6 nM	–	–
GUCAGCUCGUGAGGAUAUACAUGUGCUGGAGACAGCACUAUUGAGUUCACAUGAGGAUCACCCAUGUAGAAGGCACGAGCUGAU	–	–	15.5 nM	27.4 nM
UGUUGUAUUACAGGAUAUCUAGUAUUUAUAUUUAGAGAAGGGUAUUCACAUGAGGAUCACCCAUGUAUAUACGAGGAAGUUGUG	46.3 nM	49.2 nM	–	–
GUAGCAUACAGAGGAUAUUCAAACCGGAAACGGAACAUGAGGAUCACCCAUGUGGCGAAAGCCAGGGAGAAGGCUGAAUGCUAC	44.5 nM	16.8 nM	–	–
GUAGCAUACGGAGGAUAUUCAUACCGGAAACGGACAUGAGGAUCACCCAUGUGGCGAAAGCCAUGGGAGAAGGCCGUAUGCUAC	318 nM	149 nM	–	–
AAUAACAGAGGAUAUACUAUUUUAUGUGUUUAUUGUUUUGAACAUGAGGAUCACCCAUGUAGAAGGCUGAUUGA	–	–	47.8 nM	56.3 nM
ACCAUUUACUAGUUUUCUAUACAUGAGGAUCACCCAUGUUUUGAGGAUAUCAGCGUGAAACACGCUGAGAAGGCAAAACAUUCG	–	–	181 nM	342 nM
UGUGCUAUGUAGAAGGCAGAUCUGAUUCAGAUCUGAGGAUAUACAUGAGGAUCACCCAUGUUAUGCACCAGCACGAGAGUGCAC	–	–	7.89 nM	17.1 nM
GGAUAGGACAGAGGAUAUACGUGCUAGAGAUACUAGCAAAAUAUCCUCACAUGAGGAUCACCCAUGUAGAAGGCUGUCCUAUCG	–	–	18.1 nM	79 nM
GUGGUCAGACAUGAGGAUCACCCAUGUGGAAUAAAUAAGGAAUAGGAUAUCGAAUAUAGGAUAUACGAGAAGGGUUGGUUGGUG	121 nM	131 nM	–	–
CUCGGCGAGGGAGGAUAUCCCUAUGAGGCGGUGCAGCUCGGGAACAUGAGGAUCACCCAUGUAGCGGAGAAGGCCCAUACGCCU	–	–	9.59 nM	34.5 nM

Sequence	apparent Kd [1]	apparent Kd [2]	apparent Kd [3]	apparent Kd [4]
UUAUUAGCAGGAUAUAUCCAGGAUUACAUGAGGAUCACCCAUGUGACCGCUUGAGAUUCUAUAGAAGGGCUUUAUU	–	–	29.6 nM	29.8 nM
GCGUAUAUAUGAUUUAUAAAACAGUCAGAAGGUGAGAAGACGACAUGAGGAUCACCCAUGUUAUUCAAGGAUAUGAUAAUGCGC	13.1 nM	7.74 nM	–	–
AAACAAGCAGGGAUGCUUCGCAGGGAGGAUAUCUGACUGGGCGGACAUGAGGAUCACCCAUGUACAGAGAAGGCCCAAAGCACC	–	–	620 nM	32 nM
GCAACGCCUGACAUGAGGAUCACCCAUGUUAGAUUGUUAUGUCAGGAUAUAGUCUAGAAACUAGACUAGAAGGGAUAUGUUGCU	1010 nM	161 nM	–	–
AAUAUGAGCUGGAAUAACCUCAAAACAUGAGGAUCACCCAUGUAGGAUAUCAGCACGAUAAGUGCUGAGAAGGACAACCAGCUC	–	–	13.9 nM	18.1 nM
UAAUGUAUAUAGGAUAUCUAGCUGGAUACAGCUAGAGAAGGAUGUACAUGAGGAUCACCCAUGUAAAUCGAUCA	–	–	23.2 nM	55.7 nM
CUUCGUAUAGAGGAUAUAGGAUACUGCGGUGUCCUAGAAGGCUGUACAUGAGGAUCACCCAUGUACUUCAGAUC	–	–	12.6 nM	17.9 nM
CCGGAAAUACAGGAUAUAGGAGUCAAUAGACUCCUAGAAGGGUAUACAUGAGGAUCACCCAUGUGUCCUACCGG	–	–	35 nM	35.6 nM
AAUAACAGAGGAUAUACUAUUUUAUGUGUUUAUUGUUUUGAACAUGAGGAUCACCCAUGUAGAAGGCUGAGUAA	–	–	30.2 nM	38 nM
CAUUUGUGAGGAUAUCAGGUGUGCUAGCGUACUGGUACAUCUGAGAAGGCACAUGAGGAUCACCCAUGUUCCUC	–	–	50 nM	312 nM
GGAUGACAAAGUCAUCCAAUACGAACAUGAGGAUCACCCAUGUAGGAUAUGCAACACAAAGUGUUGCAGAAGGACAUGUGUCUU	–	–	30.4 nM	136 nM
AACCUACAUGAGGAUCACCCAUGUGAGGAUAUAUUGGUAUGGAUGUUAUUUUGUAGAGGUAGAAGGCGCGUGAU	–	–	15.4 nM	15.4 nM
CAGAGGAUGUAAGGAUAUCGUCAGGAAUACUGACGAGAAGGUACAUGAGGAUCACCCAUGUAACUCUAAUAAUAAUAACCUCUG	–	–	12.6 nM	16.4 nM
AAGUUUUUACAAGGAUAUCAUUUGUUUCUAAAUUCAACAUGAGGAUCACCCAUGUAACAAUGGAGUGAGAAGGUGUGUUGGCAA	101 nM	84.6 nM	–	–
UUGUGUGUAGAGGAUAUCUGCGCGCGCGCGCGCGGAGAAGGCUGUACAUGAGGAUCACCCAUGUUGUGUGUGUG	–	–	71.8 nM	29.9 nM
GGCAUAAACGAGGAUAUCGUUACGGAAACGUAACGAGAAGGUGUAACAUGAGGAUCACCCAUGUUCCUCAAGCC	–	–	30.5 nM	33 nM
GUUGGUGUAGAAGGAUAUUGGUGAUGCGUCUUGUACAUGAGGAUCACCCAUGUCACUCUGCACGCCGAGAAGGUCUGCAAAUGG	70 nM	48.1 nM	–	–
GGAAGACAAAGUCUUCCAAUUCGAACAUGAGGAUCACCCAUGUAGGAUAUGCUACUCAAAGAGUAGCAGAAGGACAUGUGCUUU	–	–	37.3 nM	164 nM
ACACGACAUGAGGAUCACCCAUGUGAGGAUAUCGAACUCAACUAAGCACAAAGUAACCCGAGAAGGCACACAAU	–	–	25.1 nM	24.1 nM
GCGAUUUUGUAAGGAUAUACUCGAGUUUUAAGAGUAGAAGGUACUUACAUGAGGAUCACCCAUGUCUAACGUAAUACUAGUCGC	10.3 nM	9.24 nM	–	–
ACUCGACAUGAGGAUCACCCAUGUGAGGAUAUGGCCUGUUUGGCGUGUGCUGGCUCUGUCAGAAGGCGCGUGGG	–	–	41.7 nM	89.3 nM
AGGUGUAGAGGAUAUUUAUUCUUCCACAUGAGGAUCACCCAUGUCCCGGUCACCAGGGACGGAGAAGGCUACACCA	–	–	77 nM	88.3 nM
CGCAGGAUACAGAAGGAGUUAUUGAGAGGUUUACUAGGAUAUGUUCACAUGAGGAUCACCCAUGUCAUAUGGUUUUUUAUUGCG	–	–	12.5 nM	11.7 nM
UGAGUGCGUGUUAGGAUAUGGUUUGGUAUUUCGGGCUAGAAGGGACAUGAGGAUCACCCAUGUAAUUGAUAGGU	–	–	47 nM	53 nM
